From ChEMBL document CHEMBL4680153, “New Spisulosine Derivative promotes robust autophagic response to cancer cells” (Eur J Med Chem, 2020)

Key:
Assay type in all cases: functional
MCF7 = experiment: Antiproliferative activity against human MCF7 cells assessed as reduction in cell growth at 10 uM incubated for 48 hrs by SRB assay relative to control
Procedure, shortened: (§1)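 Early-passage cells plated at 40% confluency and left overnight, then exposed to 10 μM compound for 48 h. Growth was measured by sulforhodamine B staining, with absorbance at 510 nm. Percent growth inhibition was calculated against untreated cells.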

MDA-MB-231 = experiment: Antiproliferative activity against human MDA-MB-231 cells assessed as reduction in cell growth at 10 uM incubated for 48 hrs by SRB assay relative to control; procedure, shortened: as §1
DLD-1 = experiment: Antiproliferative activity against human DLD-1 cells assessed as reduction in cell growth at 10 uM incubated for 48 hrs by SRB assay relative to control; procedure, shortened: as §1
HT-29 = experiment: Antiproliferative activity against human HT-29 cells assessed as reduction in cell growth at 10 uM incubated for 48 hrs by SRB assay relative to control; procedure, shortened: as §1
A549 = experiment: Antiproliferative activity against human A549 cells assessed as reduction in cell growth at 10 uM incubated for 48 hrs by SRB assay relative to control; procedure, shortened: as §1
NCI-H358 = experiment: Antiproliferative activity against human NCI-H358 cells assessed as reduction in cell growth at 10 uM incubated for 48 hrs by SRB assay relative to control; procedure, shortened: as §1

| SMILES | inhibition at 10 µM (MCF7) [%] | inhibition at 10 µM (MDA-MB-231) [%] | inhibition at 10 µM (DLD-1) [%] | inhibition at 10 µM (HT-29) [%] | inhibition at 10 µM (A549) [%] | inhibition at 10 µM (NCI-H358) [%] |
| --- | --- | --- | --- | --- | --- | --- |
| CCCCCCCCCCCCCC[C@H](OCOC)[C@H](CN1CCCCC1)NC(=O)OC(C)(C)C | 27.3 | 9.84 | 43.7 | 14.2 | 19 | 15.2 |
| CCCCCCCCCCCCCC[C@H](OCOC)[C@H](CN(CC)CC)NC(=O)OC(C)(C)C | 25.2 | 0.84 | 46.2 | -3.21 | 27.5 | 14.9 |
| CCCCCCCCCCCCCC[C@H](O)[C@H](Cc1ccc(OC)cc1)NC(=O)OC(C)(C)C | 8.77 | -16.5 | 27.9 | -7.41 | 23.4 | 6.37 |
| CCCCCCCCCCCCCC[C@H](O)[C@H](CN(C(C)C)C(C)C)NC(=O)OC(C)(C)C | 25.3 | -1.17 | 34.8 | 11.6 | 22.9 | 11.3 |
| CC(C)(C)OC(=O)N[C@H](CO)CO[Si](c1ccccc1)(c1ccccc1)C(C)(C)C | 28.3 | 32.3 | 73.5 | 46.2 | 25.4 | 53.4 |
| CCCCCCCCCCCCCC[C@H](O)[C@H](CO[Si](c1ccccc1)(c1ccccc1)C(C)(C)C)NC(=O)OC(C)(C)C | 2.79 | -37.5 | 10.4 | -14.4 | 14.6 | 3.11 |
| CCCCCCCCCCCCCC[C@H](OCOC)[C@H](CN(CCCC)CCCC)NC(=O)OC(C)(C)C | 27.1 | 22.3 | 56 | 15 | 42.2 | 25.1 |
| CCCCCCCCCCCCCC[C@H](OCOC)[C@H](CN1CCN(C)CC1)NC(=O)OC(C)(C)C | 28 | 24 | 31.9 | – | 18.2 | 18.9 |
| CCCCCCCCCCCCCC[C@H](O)[C@H](CN(CC)CC)NC(=O)OC(C)(C)C | 18.7 | -1.45 | 14.7 | – | 18.5 | 8.37 |
| CCCCCCCCCCCCCC[C@H](O)[C@H](CN1CCSCC1)NC(=O)OC(C)(C)C | 30.2 | 6.84 | 32.4 | 12 | 32 | 10.8 |
| CCCCCCCCCCCCCC[C@H](OCOC)[C@H](CO)NC(=O)OC(C)(C)C | 10.2 | -5.67 | 54.8 | 22 | 25.9 | 18.4 |
| COc1cccc2c1C(=O)c1c(O)c3c(c(O)c1C2=O)C[C@@](O)(C(=O)CO)C[C@@H]3O[C@H]1C[C@H](N)[C@H](O)[C@H](C)O1 [DOXORUBICIN] | 88.5 | 80.2 | 76.7 | 78.4 | 80.2 | 77.5 |
| CCCCCCCCCCCCCC[C@H](OCOC)[C@H](CN1CCSCC1)NC(=O)OC(C)(C)C | 24 | 4.73 | 58.5 | 8.57 | 29.9 | 22.7 |
| CCCCCCCCCCCCCC[C@H](OCOC)[C@H](CN(C(C)C)C(C)C)NC(=O)OC(C)(C)C | 26.9 | 31 | 53.9 | 19.9 | 22.6 | 26.6 |
